Experiments:
[1] = biological target: Voltage-gated inwardly rectifying potassium channel KCNH2 (Homo sapiens, UniProt Q12809); assay: Inhibition of human ERG expressed in CHO cells by patch clamp electrophysiology assay; format: cell-based
[2] = tested on: Human immunodeficiency virus 1; assay: microbe, parasite or virus in culture; settings: Human immunodeficiency virus 1, subtype C Du 172, clone 17
[3] = tested on: Human immunodeficiency virus 1; assay: Antiviral activity against ENV pseudotyped CCR5-tropic HIV1 subtype D QA013.70I.ENV.M12; format: functional; settings: Human immunodeficiency virus 1, subtype D QA013.70I.ENV.M12
In short: (§1)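 Env-pseudotyped viruses made by co-transfecting HEK293T cells with an Env-deleted pSG3 backbone (8 µg) and an Env-expression plasmid (8 µg). Supernatants were harvested 2 days after transfection, filtered, titered and stored at −80 °C. They were used for single-cycle infection, and IC50 was taken from percent inhibition.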

TZM = assay: Cytotoxicity against human TZM-bl cells incubated for 3 days by XTT assay; format: cell-based; settings: tzm, 72 h
In short: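 TZM-bl cells, 1 x 10^4/well, cultured overnight at 37 °C. Compounds added at graded concentrations for three days.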

[4] = tested on: Human immunodeficiency virus 1; assay: microbe, parasite or virus in culture; settings: Human immunodeficiency virus 1, subtype A/G CRF02_AG clone 263
[5] = Inhibition of HIV1 reverse transcriptase by colorimetric assay; set-up: species or system Human immunodeficiency virus 1
In short: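 HIV-1 reverse transcriptase activity measured with a commercial colorimetric reverse transcriptase kit, following the maker's instructions.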

[6] = tested on: Human immunodeficiency virus 1; assay: Antiviral activity against ENV pseudotyped CCR5-tropic HIV1 subtype C 25711-2, clone 4; format: functional; settings: Human immunodeficiency virus 1, subtype C 25711-2, clone 4
Cytochrome P450 3A4 = Cytochrome P450 3A4 (Homo sapiens, UniProt P08684); assay: Inhibition of CYP3A4 in human liver microsomes using midazolam as substrate after 5 mins in presence of NADPH by LC-MS/MS analysis; format: ADME
MT2 = assay: Cytotoxicity against human MT2 cells incubated for 4 days by XTT assay; format: cell-based; settings: mt2, 96 h, 96 h
In short: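 Run alongside the MT-2 multicycle infection assay. Compound at graded concentrations mixed with an equal volume of MT-2 cells (10^5 cells/ml). Medium replaced next day and culture continued four days.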

[7] = tested on: Human immunodeficiency virus 1; assay: microbe, parasite or virus in culture; settings: Human immunodeficiency virus 1, subtype C 6055-2, clone 3
[8] = tested on: Human immunodeficiency virus 1; assay: microbe, parasite or virus in culture; settings: Human immunodeficiency virus 1, subtype B p1058_11.B11.1550
[9] = Inhibition of HIV1 HXB2 gp120-mediated cell to cell fusion using human MAGI-CCR5 cells as indicator cells and Env/Tat-expressing HL2/3 cells as effector cells preincubated with MAGI-CCR5 cells for 1 hr followed by HL2/3 cells addition by beta-galactosidase reporter gene assay; settings: Human immunodeficiency virus 1, HXB2
[10] = tested on: Human immunodeficiency virus 1; assay: Antiviral activity against ENV pseudotyped CCR5-tropic HIV1 p1054.TC4.1499; format: functional
[11] = tested on: Human immunodeficiency virus 1; assay: microbe, parasite or virus in culture; settings: Human immunodeficiency virus 1, subtype C CAP210.2.00.E8
[12] = tested on: Human immunodeficiency virus 1; assay: Antiviral activity against ENV pseudotyped CCR5-tropic HIV1 p9021_14.B2.4571; format: functional; settings: Human immunodeficiency virus 1, p9021_14.B2.4571
[13] = tested on: Human immunodeficiency virus 1; assay: microbe, parasite or virus in culture; settings: Human immunodeficiency virus 1, subtype D/A BF535.W6M.ENV.A1
[14] = tested on: Human immunodeficiency virus 1; assay: microbe, parasite or virus in culture; settings: Human immunodeficiency virus 1, subtype A/E CRF01_AE clone 269
[15] = tested on: Human immunodeficiency virus 1; assay: microbe, parasite or virus in culture; settings: Human immunodeficiency virus 1, subtype C QB099.391 M.ENV.B1
Cytochrome P450 2D6 = Cytochrome P450 2D6 (Homo sapiens, UniProt P10635); assay: Inhibition of CYP2D6 in human liver microsomes using dextromethorphan as substrate after 5 mins in presence of NADPH by LC-MS/MS analysis; format: ADME
[16] = tested on: Human immunodeficiency virus 1; assay: Antiviral activity against ENV pseudotyped CCR5-tropic HIV1 subtype C 225925-2, clone 22; format: functional; settings: Human immunodeficiency virus 1, subtype C 225925-2, clone 22; in short: as §1
[17] = tested on: Human immunodeficiency virus 1
[18] = Apparent permeability from apical to basolateral side in human Caco2 cells at 10 uM at pH 7.4 by LC-MS/MS analysis; format: ADME, cell-based; settings: Caco-2, pH 7.4
In short: (§2)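 Caco-2 cells, passage 40-60, seeded on Transwell inserts at 1 x 10^5 cells/cm2 and grown 20 days in DMEM. Monolayers equilibrated 40 min in HBSS. Donor: compound at 10 µM final, 1% DMSO, in HBSS pH 7.4 with lucifer yellow as integrity marker. Sampled at 120 min, A-B and B-A, in duplicate, by LC-MS/MS. Papp = (dQ/dt)/(C0 × A); efflux ratio = Papp(B-A)/Papp(A-B).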

Cytochrome P450 2C19 = Cytochrome P450 2C19 (Homo sapiens, UniProt P33261); assay: Inhibition of CYP2C19 in human liver microsomes using mephenytoin as substrate after 60 mins in presence of NADPH by LC-MS/MS analysis; format: ADME
[19] = Apparent permeability from basolateral to apical side in human Caco2 cells at 10 uM at pH 7.4 by LC-MS/MS analysis; format: ADME, cell-based; settings: Caco-2, pH 7.4; in short: as §2
[20] = Metabolic stability in human liver microsomes assessed as compound remaining at 45 mins in presence of NADPH by LC-MS/MS analysis; format: ADME, microsome; settings: read-out: Stability
[21] = tested on: Human immunodeficiency virus 1; assay: Antiviral activity against HIV1 3B infected in human MT2 cells assessed as inhibition of p24 antigen production pretreated with virus for 30 mins followed by 4 days incubation with cells by sandwich ELISA based multicycle infection assay; format: functional, cell-based
In short: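 MT-2 cells were infected with HIV-1 IIIB at 100 TCID50 and preincubated 30 min with graded compound concentrations. Medium was replaced next day. Supernatants were collected 4 days post-infection, lysed with equal volume 5% Triton X-100, and p24 was measured by sandwich ELISA. IC50 came from percent inhibition of p24.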

[22] = Intrinsic clearance in human liver microsomes assessed per mg protein in presence of NADPH by LC-MS/MS analysis; format: ADME, microsome; settings: read-out: CLH
[23] = Inhibition of CYP1A in human liver microsomes using ethoxyresorufin as substrate after 5 mins in presence of NADPH by LC-MS/MS analysis
[24] = tested on: Human immunodeficiency virus 1; remark: listed apart in the source
[25] = tested on: Human immunodeficiency virus 1; assay: microbe, parasite or virus in culture; settings: Human immunodeficiency virus 1, subtype C ZM109F.PB4
[26] = tested on: Vesicular stomatitis virus; assay: Antiviral activity against G-glycoprotein expressing VSV; format: functional
In short: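 VSV-G pseudovirus made in HEK293T cells from pVPack-VSV-G, MLV gag-pol pVPack-GP and pFB-luc plasmids. Virus was preincubated 30 min with graded compound concentrations, then added to U87-CD4-CXCR4 cells (1 x 10^4/well, plated overnight).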

[27] = Aqueous solubility of the compound at 1 to 100 uM in PBS at pH 7.4 after 2 hrs by turbidimetric analysis; format: physicochemical
In short: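 DMSO stocks diluted 1:100 into phosphate-buffered saline pH 7.4, giving 1, 3, 10, 30 and 100 µM final in 1% DMSO. Seven replicate wells per concentration, incubated 2 h at 37 °C, absorbance read at 620 nm. Solubility taken as the concentration giving absorbance above the 1% DMSO vehicle.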

[28] = Unbound fraction in human plasma at 5 uM by LC-MS/MS based equilibrium dialysis; format: ADME, cell-free
[29] = tested on: Human immunodeficiency virus 1; assay: Antiviral activity against ENV pseudotyped CCR5-tropic HIV1 p9014_01.TBI.4769; format: functional; settings: Human immunodeficiency virus 1, p9014_01.TBI.4769; in short: as §1
Cytochrome P450 2C9 = Cytochrome P450 2C9 (Homo sapiens, UniProt P11712); assay: Inhibition of CYP2C9 in human liver microsomes using tolbutamide as substrate after 60 mins in presence of NADPH by LC-MS/MS analysis; format: ADME
[30] = tested on: Human immunodeficiency virus 1; assay: Antiviral activity against X4 tropic HIV1 HXB2 infected in human TZM-bl cells pretreated with virus for 30 mins followed by 3 days incubation with cells by luciferase reporter gene based single cycle infection assay; format: functional, cell-based
In short: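 TZM-bl cells (1 x 10^4/well) were cultured overnight at 37 °C. HXB2-Env pseudovirus was preincubated 30 min with graded compound concentrations, then added to the cells for 3 days. Cells were washed and lysed, and luciferase was read. IC50 came from percent inhibition.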

Chain of Cytochrome P450 2C9 (P11712 whole entry): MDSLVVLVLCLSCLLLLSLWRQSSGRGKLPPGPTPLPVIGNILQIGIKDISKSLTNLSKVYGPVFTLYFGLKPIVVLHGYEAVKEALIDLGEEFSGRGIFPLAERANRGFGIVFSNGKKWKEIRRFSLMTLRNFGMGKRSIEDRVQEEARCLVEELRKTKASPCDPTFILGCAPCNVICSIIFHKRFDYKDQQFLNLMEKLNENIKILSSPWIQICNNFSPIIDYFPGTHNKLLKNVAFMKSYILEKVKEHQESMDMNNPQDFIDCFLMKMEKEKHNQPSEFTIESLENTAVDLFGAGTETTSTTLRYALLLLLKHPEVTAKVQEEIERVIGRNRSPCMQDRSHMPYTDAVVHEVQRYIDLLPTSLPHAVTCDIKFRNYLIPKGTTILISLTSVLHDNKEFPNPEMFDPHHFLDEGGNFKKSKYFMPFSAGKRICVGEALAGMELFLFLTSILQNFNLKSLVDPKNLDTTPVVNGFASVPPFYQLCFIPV
Chain of Cytochrome P450 2C19 (P33261 whole entry): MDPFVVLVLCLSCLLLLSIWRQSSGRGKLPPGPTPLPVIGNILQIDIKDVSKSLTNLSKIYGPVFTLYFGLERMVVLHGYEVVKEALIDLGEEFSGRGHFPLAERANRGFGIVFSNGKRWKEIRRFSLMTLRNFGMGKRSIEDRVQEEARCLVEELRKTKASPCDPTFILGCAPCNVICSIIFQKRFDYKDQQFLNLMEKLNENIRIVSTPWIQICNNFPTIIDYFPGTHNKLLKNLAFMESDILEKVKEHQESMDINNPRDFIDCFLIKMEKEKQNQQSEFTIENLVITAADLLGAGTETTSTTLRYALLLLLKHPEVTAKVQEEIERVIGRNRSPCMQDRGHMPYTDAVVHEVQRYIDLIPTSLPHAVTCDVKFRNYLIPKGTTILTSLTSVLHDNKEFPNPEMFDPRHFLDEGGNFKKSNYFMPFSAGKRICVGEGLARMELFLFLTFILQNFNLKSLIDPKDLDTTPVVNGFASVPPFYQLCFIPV
Chain of Cytochrome P450 2D6 (P10635 whole entry): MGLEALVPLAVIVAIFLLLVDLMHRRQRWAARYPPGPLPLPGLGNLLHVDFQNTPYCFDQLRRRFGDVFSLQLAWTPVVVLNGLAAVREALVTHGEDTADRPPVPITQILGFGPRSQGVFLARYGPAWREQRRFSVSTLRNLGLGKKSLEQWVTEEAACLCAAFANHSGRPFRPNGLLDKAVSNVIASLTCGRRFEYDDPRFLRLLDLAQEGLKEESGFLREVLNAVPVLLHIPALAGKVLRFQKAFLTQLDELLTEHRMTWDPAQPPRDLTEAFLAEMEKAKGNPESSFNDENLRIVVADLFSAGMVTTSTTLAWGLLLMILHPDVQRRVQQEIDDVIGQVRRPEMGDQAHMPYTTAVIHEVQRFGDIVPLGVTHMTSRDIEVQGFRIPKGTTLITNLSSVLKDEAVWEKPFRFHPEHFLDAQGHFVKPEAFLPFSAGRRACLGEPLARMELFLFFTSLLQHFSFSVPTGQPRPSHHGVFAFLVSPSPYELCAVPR
Chain of Cytochrome P450 3A4 (P08684 whole entry): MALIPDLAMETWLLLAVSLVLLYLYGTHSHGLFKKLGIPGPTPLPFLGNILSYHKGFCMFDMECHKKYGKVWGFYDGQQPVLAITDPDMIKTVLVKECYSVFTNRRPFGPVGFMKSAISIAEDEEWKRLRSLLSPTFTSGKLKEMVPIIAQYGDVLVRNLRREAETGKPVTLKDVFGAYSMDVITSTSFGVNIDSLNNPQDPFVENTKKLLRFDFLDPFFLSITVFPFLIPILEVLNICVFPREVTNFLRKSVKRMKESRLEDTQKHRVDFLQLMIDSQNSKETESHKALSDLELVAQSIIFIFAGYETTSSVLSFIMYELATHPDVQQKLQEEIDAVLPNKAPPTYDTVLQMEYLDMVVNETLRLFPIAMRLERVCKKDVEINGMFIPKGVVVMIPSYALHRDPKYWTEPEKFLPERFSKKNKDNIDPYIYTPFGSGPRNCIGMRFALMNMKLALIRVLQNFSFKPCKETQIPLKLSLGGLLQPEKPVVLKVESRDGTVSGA
Chain of Voltage-gated inwardly rectifying potassium channel KCNH2 (Q12809 whole entry): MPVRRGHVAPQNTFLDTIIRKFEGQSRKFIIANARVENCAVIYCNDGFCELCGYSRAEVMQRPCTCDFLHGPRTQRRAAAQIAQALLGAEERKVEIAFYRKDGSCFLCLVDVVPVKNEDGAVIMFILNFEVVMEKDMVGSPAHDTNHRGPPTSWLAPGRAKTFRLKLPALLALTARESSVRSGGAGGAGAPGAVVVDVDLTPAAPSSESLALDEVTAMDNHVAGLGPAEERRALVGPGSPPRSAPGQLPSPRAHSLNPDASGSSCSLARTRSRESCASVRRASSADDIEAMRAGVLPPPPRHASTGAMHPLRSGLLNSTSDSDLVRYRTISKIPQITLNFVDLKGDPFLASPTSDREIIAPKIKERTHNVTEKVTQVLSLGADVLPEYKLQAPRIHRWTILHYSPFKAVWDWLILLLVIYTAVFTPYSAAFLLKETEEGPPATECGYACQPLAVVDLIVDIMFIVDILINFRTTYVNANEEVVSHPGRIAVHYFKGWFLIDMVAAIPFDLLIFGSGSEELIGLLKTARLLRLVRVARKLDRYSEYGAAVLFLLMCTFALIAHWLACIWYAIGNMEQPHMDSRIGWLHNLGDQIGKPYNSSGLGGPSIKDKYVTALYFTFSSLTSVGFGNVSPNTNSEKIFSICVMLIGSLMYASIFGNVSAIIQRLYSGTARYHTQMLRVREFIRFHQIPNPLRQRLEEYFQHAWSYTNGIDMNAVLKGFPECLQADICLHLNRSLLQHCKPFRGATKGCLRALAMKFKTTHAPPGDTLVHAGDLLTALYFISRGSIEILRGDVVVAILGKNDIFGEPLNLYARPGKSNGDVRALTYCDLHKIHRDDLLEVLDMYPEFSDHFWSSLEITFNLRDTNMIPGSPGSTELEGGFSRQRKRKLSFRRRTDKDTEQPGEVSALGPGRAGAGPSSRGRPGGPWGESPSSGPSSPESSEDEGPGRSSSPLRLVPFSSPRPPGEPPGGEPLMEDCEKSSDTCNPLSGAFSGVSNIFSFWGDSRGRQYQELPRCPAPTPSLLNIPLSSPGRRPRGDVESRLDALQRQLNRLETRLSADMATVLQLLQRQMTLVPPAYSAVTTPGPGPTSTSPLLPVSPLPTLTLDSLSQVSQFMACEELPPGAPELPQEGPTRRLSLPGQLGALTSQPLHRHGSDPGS

For `Cc1ccc(-c2ccc(C(=O)NC(CN)c3ncc(CO)s3)[nH]2)cc1F` (stereo in doubt), the IC50 [1] was 9980 nM, the IC50 [2] was 620 nM and the IC50 [3] was 240 nM. For the same molecule, the CC50 (TZM) was 38800 nM, the IC50 [4] was 500 nM and the IC50 [5] was 7200 nM. The IC50 [6] was 300 nM, the IC50 (Cytochrome P450 3A4) was > 25000 nM and the CC50 (MT2) was 38000 nM. It also gave an IC50 [7] of 220 nM, an IC50 [8] of 280 nM and an IC50 [9] of 8300 nM. For the same molecule, the IC50 [10] was 400 nM, the IC50 [11] was 490 nM and the IC50 [12] was 220 nM. It also gave an IC50 [13] of 550 nM, an IC50 [14] of 300 nM and an IC50 [15] of 350 nM. The IC50 (Cytochrome P450 2D6) was > 25000 nM, the IC50 [16] was 340 nM and the IC50 [17] was 400 nM. The Papp A→B at 10 µM [18] was 2.56 ×10⁻⁶ cm/s, the IC50 (Cytochrome P450 2C19) was > 25000 nM and the Papp B→A at 10 µM [19] was 19.5 ×10⁻⁶ cm/s. For the same molecule, the remaining at […] [20] was 101%, the IC50 [21] was 760 nM and the microsomal CLint [22] was < 10 µL/min/mg. The IC50 [23] was 8010 nM, the IC50 [24] was 400 nM and the IC50 [25] was 200 nM. The IC50 [26] was 42900 nM, the solubility kinetic at 2 h [27] was > 100 µM and the fraction unbound at 5 µM [28] was 0.04. The IC50 [29] was 310 nM and the IC50 (Cytochrome P450 2C9) was > 25000 nM.
Molecule `Cc1cc(-c2ccc(C(=O)NC(CCN(C)C)c3nc(C)c(CO)s3)[nH]2)ccc1F` (stereo in doubt; 69B) has a CC50 (TZM) of 23500 nM, a CC50 (MT2) of 23500 nM and an IC50 [30] of 4800 nM. For the same molecule, the IC50 [21] was 2900 nM.
Molecule `NCC(NC(=O)c1ccc(-c2ccc(Cl)cc2)[nH]1)c1ncc(CO)s1` (stereo in doubt; 81B) has a CC50 (TZM) of 37100 nM, a CC50 (MT2) of 34500 nM and an IC50 [30] of 750 nM. For the same molecule, the IC50 [21] was 1800 nM.
In the case of `NCC(NC(=O)c1ccc(-c2ccc(Cl)c(F)c2)[nH]1)c1ncc(CO)s1` (stereo in doubt; 82B), the CC50 (TZM) is reported as 33000 nM, the CC50 (MT2) is reported as 36000 nM and the IC50 [30] is reported as 570 nM. The IC50 [21] was 1200 nM.
For `CNCC(NC(=O)c1ccc(-c2ccc(Cl)c(F)c2)[nH]1)c1ncc(CO)s1` (stereo in doubt; 86B), the CC50 (TZM) was 17300 nM, the CC50 (MT2) was 18300 nM and the IC50 [30] was 950 nM. The IC50 [21] was 4000 nM.
With `CNCC(NC(=O)c1ccc(-c2ccc(C)c(F)c2)[nH]1)c1ncc(CO)s1` (stereo in doubt; 87B) the CC50 (TZM) was 27400 nM, the CC50 (MT2) was 28300 nM and the IC50 [30] was 1000 nM. It also gave an IC50 [21] of 990 nM.

Reference: ChEMBL document CHEMBL4007461, “Synthesis, Antiviral Potency, in Vitro ADMET, and X-ray Structure of Potent CD4 Mimics as Entry Inhibitors That Target the Phe43 Cavity of HIV-1 gp120” (J Med Chem, 2017)
